As usually defined, the IC50 is the concentration that gives 50% inhibition.

Molecules are shown by their SMILES.

This is an account of results in ChEMBL document CHEMBL1135628, “Potent and long-acting corticotropin releasing factor (CRF) receptor 2 selective peptide competitive antagonists” (J Med Chem, 2002).

The target of assay [1] is T1, Corticotropin-releasing factor receptor 1 (Homo sapiens, UniProt P34998).
T1 sequence (P34998 whole entry): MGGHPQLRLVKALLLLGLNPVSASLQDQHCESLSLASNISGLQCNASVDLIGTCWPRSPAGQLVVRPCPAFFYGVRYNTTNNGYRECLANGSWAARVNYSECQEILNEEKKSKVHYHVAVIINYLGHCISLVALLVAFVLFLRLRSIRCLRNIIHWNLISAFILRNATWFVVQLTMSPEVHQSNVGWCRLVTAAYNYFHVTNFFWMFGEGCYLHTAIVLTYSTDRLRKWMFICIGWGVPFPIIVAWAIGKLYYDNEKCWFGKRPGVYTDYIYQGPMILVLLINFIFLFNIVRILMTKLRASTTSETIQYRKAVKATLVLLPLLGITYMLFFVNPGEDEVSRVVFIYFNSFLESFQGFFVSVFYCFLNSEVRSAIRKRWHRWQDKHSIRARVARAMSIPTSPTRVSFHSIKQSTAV
Description: Inhibition of recombinant corticotropin releasing factor receptor 1 assayed using nonselective [125I]-labeled agonist [Tyr0,Glu1,Nle17]-sauvagine. In a few lines:
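Crude plasma membranes from stable CHO lines expressing hCRF1 or mCRF2β, stored in 10% sucrose at -80 °C. Incubated 90 min at room temperature, then washed and filtered. IC50 taken from one representative assay, repeated at least twice.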

For assay [2], the target named is Corticotropin-releasing factor receptor 2 (Mus musculus) (UniProt Q60748). The assay can be described thus: Inhibition of recombinant mouse corticotropin releasing factor receptor 2 beta (CRF2beta) assayed using nonselective [125I]-labeled agonist [Tyr0,Glu1,Nle17]-sauvagine as radioligand.
Sequence of Corticotropin-releasing factor receptor 2 (Mus musculus) (Q60748 whole entry, looked up): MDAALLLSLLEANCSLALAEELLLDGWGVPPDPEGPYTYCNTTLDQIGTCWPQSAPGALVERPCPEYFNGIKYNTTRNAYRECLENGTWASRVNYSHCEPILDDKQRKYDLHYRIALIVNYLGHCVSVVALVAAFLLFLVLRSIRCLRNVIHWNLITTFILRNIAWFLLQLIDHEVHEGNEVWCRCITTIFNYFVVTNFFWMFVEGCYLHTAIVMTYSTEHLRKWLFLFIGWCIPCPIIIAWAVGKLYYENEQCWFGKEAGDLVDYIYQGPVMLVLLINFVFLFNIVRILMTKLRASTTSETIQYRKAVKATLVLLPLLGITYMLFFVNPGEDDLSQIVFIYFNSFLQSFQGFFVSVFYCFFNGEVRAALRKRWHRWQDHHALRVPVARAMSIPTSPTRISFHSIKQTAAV

Regarding `CCCC[C@H](NC(=O)[C@H](CCCCN)NC(=O)[C@H](CCCN=C(N)N)NC(=O)[C@H](CC(C)C)NC(=O)[C@](C)(CC(C)C)NC(=O)[C@H](Cc1c[nH]cn1)NC(=O)[C@@H](Cc1ccccc1)NC(=O)[C@H](CO)NC(=O)[C@H](CC(C)C)NC(=O)[C@H](CC(=O)O)NC(C)=O)C(=O)N[C@H](C(=O)N[C@@H](CCC(=O)O)C(=O)N[C@H](C(=O)N[C@@H](CCC(=O)O)C(=O)N[C@@H](CCCCN)C(=O)N[C@@H](CCC(N)=O)C(=O)N[C@@H](CCC(=O)O)C(=O)N[C@@H](CCCCN)C(=O)N[C@@H](CCC(=O)O)C(=O)N[C@@H](CCCCN)C(=O)N[C@@H](CCC(N)=O)C(=O)N[C@@H](CCC(N)=O)C(=O)N[C@@H](C)C(=O)N[C@@H](C)C(=O)N[C@@H](CC(N)=O)C(=O)N[C@@H](CC(N)=O)C(=O)N[C@@H](CCCN=C(N)N)C(=O)N[C@@H](CC(C)C)C(=O)N[C@@H](CC(C)C)C(=O)N[C@@H](CC(C)C)C(=O)N[C@@H](CC(=O)O)C(=O)N[C@@](C)(CC(C)C)C(=O)N[C@H](C(N)=O)[C@@H](C)CC)[C@@H](C)CC)[C@@H](C)CC`, the IC50 worked out at 18.4 nM in assay [1] and 0.42 nM in assay [2].

On to `CCCC[C@H](NC(=O)[C@H](CCCCN)NC(=O)[C@H](CCCN=C(N)N)NC(=O)[C@H](CC(C)C)NC(=O)[C@](C)(CC(C)C)NC(=O)[C@H](Cc1c[nH]cn1)NC(=O)[C@@H](Cc1ccccc1)NC(=O)[C@H](CO)NC(=O)[C@H](CC(C)C)NC(=O)[C@H](CC(=O)O)NC(C)=O)C(=O)N[C@H](C(=O)N[C@@H](CCC(=O)O)C(=O)N[C@H](C(=O)N[C@@H](CCC(=O)O)C(=O)N[C@@H](CCCCN)C(=O)N[C@@H](CCC(N)=O)C(=O)N[C@@H](CCC(=O)O)C(=O)N[C@@H](CCCCN)C(=O)N[C@@H](CCC(=O)O)C(=O)N[C@@H](CCCCN)C(=O)N[C@H]1CCC(=O)NCCCC[C@@H](C(=O)N[C@@H](CC(N)=O)C(=O)N[C@@H](CC(N)=O)C(=O)N[C@@H](CCCN=C(N)N)C(=O)N[C@@H](CC(C)C)C(=O)N[C@@H](CC(C)C)C(=O)N[C@@H](CC(C)C)C(=O)N[C@@H](CC(=O)O)C(=O)N[C@@](C)(CC(C)C)C(=O)N[C@H](C(N)=O)[C@@H](C)CC)NC(=O)[C@H](C)NC(=O)[C@H](CCC(N)=O)NC1=O)[C@@H](C)CC)[C@@H](C)CC`, for which the concentration for half-maximal inhibition (IC50) in assay [1] turned out to be 7.7 nM; in assay [2] it was 0.57 nM.

As to `CCCC[C@H](NC(=O)[C@H](CCCCN)NC(=O)[C@H](CCCN=C(N)N)NC(=O)[C@H](CC(C)C)NC(=O)[C@](C)(CC(C)C)NC(=O)[C@H](Cc1c[nH]cn1)NC(=O)[C@@H](Cc1ccccc1)NC(=O)[C@H](CO)NC(=O)[C@H](CC(C)C)NC(=O)[C@H](CC(=O)O)NC(C)=O)C(=O)N[C@H](C(=O)N[C@@H](CCC(=O)O)C(=O)N[C@H](C(=O)N[C@@H](CCC(=O)O)C(=O)N[C@@H](CCCCN)C(=O)N[C@@H](CCC(N)=O)C(=O)N[C@@H](CCC(=O)O)C(=O)N[C@@H](CCCCN)C(=O)N[C@@H](CCC(=O)O)C(=O)N[C@H]1CCC(=O)NCCCC[C@@H](C(=O)N[C@@H](C)C(=O)N[C@@H](CC(N)=O)C(=O)N[C@@H](CC(N)=O)C(=O)N[C@@H](CCCN=C(N)N)C(=O)N[C@@H](CC(C)C)C(=O)N[C@@H](CC(C)C)C(=O)N[C@@H](CC(C)C)C(=O)N[C@@H](CC(=O)O)C(=O)N[C@@](C)(CC(C)C)C(=O)N[C@H](C(N)=O)[C@@H](C)CC)NC(=O)[C@H](CCC(N)=O)NC(=O)[C@H](CCC(N)=O)NC1=O)[C@@H](C)CC)[C@@H](C)CC`, the IC50 in assay [1] came to 45 nM; in assay [2], 1.3 nM.

Regarding `CCCC[C@H](NC(=O)[C@H](CCCCN)NC(=O)[C@H](CCCN=C(N)N)NC(=O)[C@H](CC(C)C)NC(=O)[C@](C)(CC(C)C)NC(=O)[C@H](Cc1c[nH]cn1)NC(=O)[C@@H](Cc1ccccc1)NC(=O)[C@H](CO)NC(=O)[C@H](CC(C)C)NC(=O)[C@H](CC(=O)O)NC(C)=O)C(=O)N[C@H](C(=O)N[C@@H](CCC(=O)O)C(=O)N[C@H](C(=O)N[C@@H](CCC(=O)O)C(=O)N[C@@H](CCCCN)C(=O)N[C@@H](CCC(N)=O)C(=O)N[C@@H](CCC(=O)O)C(=O)N[C@@H](CCCCN)C(=O)N[C@@H](CCC(=O)O)C(=O)N[C@@H](CCCCN)C(=O)N[C@@H](CCC(N)=O)C(=O)N[C@@H](CCC(N)=O)C(=O)N[C@@H](C)C(=O)N[C@@H](C)C(=O)N[C@@H](CC(N)=O)C(=O)N[C@@H](CC(N)=O)C(=O)N[C@H]1CCC(=O)NCCCC[C@@H](C(=O)N[C@@H](CC(=O)O)C(=O)N[C@@](C)(CC(C)C)C(=O)N[C@H](C(N)=O)[C@@H](C)CC)NC(=O)[C@H](CC(C)C)NC(=O)[C@H](CC(C)C)NC1=O)[C@@H](C)CC)[C@@H](C)CC`, the IC50 in assay [1] was more than 100 nM; in assay [2], 17.8 nM.

Consider `CCCC[C@H](NC(=O)[C@H](CCCCN)NC(=O)[C@H](CCCN=C(N)N)NC(=O)[C@H](CC(C)C)NC(=O)[C@](C)(CC(C)C)NC(=O)[C@H](Cc1c[nH]cn1)NC(=O)[C@@H](Cc1ccccc1)NC(=O)[C@H](CO)NC(=O)[C@H](CC(C)C)NC(=O)[C@H](CC(=O)O)NC(C)=O)C(=O)N[C@H](C(=O)N[C@@H](CCC(=O)O)C(=O)N[C@H](C(=O)N[C@@H](CCC(=O)O)C(=O)N[C@@H](CCCCN)C(=O)N[C@@H](CCC(N)=O)C(=O)N[C@@H](CCC(=O)O)C(=O)N[C@@H](CCCCN)C(=O)N[C@@H](CCC(=O)O)C(=O)N[C@@H](CCCCN)C(=O)N[C@@H](CCC(N)=O)C(=O)N[C@@H](CCC(N)=O)C(=O)N[C@@H](C)C(=O)N[C@@H](C)C(=O)N[C@@H](CC(N)=O)C(=O)N[C@H]1CCC(=O)NCCCC[C@@H](C(=O)N[C@@H](CC(C)C)C(=O)N[C@@H](CC(=O)O)C(=O)N[C@@](C)(CC(C)C)C(=O)N[C@H](C(N)=O)[C@@H](C)CC)NC(=O)[C@H](CC(C)C)NC(=O)[C@H](CCCN=C(N)N)NC1=O)[C@@H](C)CC)[C@@H](C)CC`, for which the IC50 in assay [1] and in assay [2] was more than 100 nM in each case.

For `CCCC[C@H](NC(=O)[C@H](CCCCN)NC(=O)[C@H](CCCN=C(N)N)NC(=O)[C@H](CC(C)C)NC(=O)[C@](C)(CC(C)C)NC(=O)[C@H](Cc1c[nH]cn1)NC(=O)[C@@H](Cc1ccccc1)NC(=O)[C@H](CO)NC(=O)[C@H](CC(C)C)NC(=O)[C@H](CC(=O)O)NC(C)=O)C(=O)N[C@H](C(=O)N[C@@H](CCC(=O)O)C(=O)N[C@H](C(=O)N[C@@H](CCC(=O)O)C(=O)N[C@@H](CCCCN)C(=O)N[C@@H](CCC(N)=O)C(=O)N[C@@H](CCC(=O)O)C(=O)N[C@@H](CCCCN)C(=O)N[C@@H](CCC(=O)O)C(=O)N[C@@H](CCCCN)C(=O)N[C@@H](CCC(N)=O)C(=O)N[C@@H](CCC(N)=O)C(=O)N[C@@H](C)C(=O)N[C@@H](C)C(=O)N[C@@H](CCC(N)=O)C(=O)N[C@@H](CC(N)=O)C(=O)N[C@@H](CCCN=C(N)N)C(=O)N[C@@H](CCCCNC(C)=O)C(=O)N[C@@H](CC(C)C)C(=O)N[C@@H](CC(C)C)C(=O)N[C@@H](CC(=O)O)C(=O)N[C@@](C)(CC(C)C)C(=O)N[C@H](C(N)=O)[C@@H](C)CC)[C@@H](C)CC)[C@@H](C)CC`, the IC50 in assay [1] is 3.4 nM; in assay [2] it was 0.51 nM.

For `CCCC[C@H](NC(=O)[C@H](CCCCN)NC(=O)[C@H](CCCN=C(N)N)NC(=O)[C@H](CC(C)C)NC(=O)[C@](C)(CC(C)C)NC(=O)[C@H](Cc1c[nH]cn1)NC(=O)[C@@H](Cc1ccccc1)NC(=O)[C@H](CO)NC(=O)[C@H](CC(C)C)NC(=O)[C@H](CC(=O)O)NC(C)=O)C(=O)N[C@H](C(=O)N[C@@H](CCC(=O)O)C(=O)N[C@H](C(=O)N[C@@H](CCC(=O)O)C(=O)N[C@@H](CCCCN)C(=O)N[C@@H](CCC(N)=O)C(=O)N[C@@H](CCC(=O)O)C(=O)N[C@@H](CCCCN)C(=O)N[C@@H](CCC(=O)O)C(=O)N[C@@H](CCCCN)C(=O)N[C@@H](CCC(N)=O)C(=O)N[C@@H](CCC(N)=O)C(=O)N[C@@H](C)C(=O)N[C@@H](C)C(=O)N[C@H]1CCC(=O)NCCCC[C@@H](C(=O)N[C@@H](CC(C)C)C(=O)N[C@@H](CC(C)C)C(=O)N[C@@H](CC(=O)O)C(=O)N[C@@](C)(CC(C)C)C(=O)N[C@H](C(N)=O)[C@@H](C)CC)NC(=O)[C@H](CCCN=C(N)N)NC(=O)[C@H](CC(N)=O)NC1=O)[C@@H](C)CC)[C@@H](C)CC`, the IC50 is 5.9 nM in assay [1] and 0.61 nM in assay [2].

In the case of `CCCC[C@H](NC(=O)[C@H](CCCCN)NC(=O)[C@H](CCCN=C(N)N)NC(=O)[C@H](CC(C)C)NC(=O)[C@](C)(CC(C)C)NC(=O)[C@H](Cc1c[nH]cn1)NC(=O)[C@@H](Cc1ccccc1)NC(=O)[C@H](CO)NC(=O)[C@H](CC(C)C)NC(=O)[C@H](CC(=O)O)NC(C)=O)C(=O)N[C@H](C(=O)N[C@@H](CCC(=O)O)C(=O)N[C@H](C(=O)N[C@@H](CCC(=O)O)C(=O)N[C@@H](CCCCN)C(=O)N[C@@H](CCC(N)=O)C(=O)N[C@@H](CCC(=O)O)C(=O)N[C@@H](CCCCN)C(=O)N[C@@H](CCC(=O)O)C(=O)N[C@@H](CCCCN)C(=O)N[C@@H](CCC(N)=O)C(=O)N[C@H]1CCC(=O)NCCCC[C@@H](C(=O)N[C@@H](CC(N)=O)C(=O)N[C@@H](CCCN=C(N)N)C(=O)N[C@@H](CC(C)C)C(=O)N[C@@H](CC(C)C)C(=O)N[C@@H](CC(C)C)C(=O)N[C@@H](CC(=O)O)C(=O)N[C@@](C)(CC(C)C)C(=O)N[C@H](C(N)=O)[C@@H](C)CC)NC(=O)[C@H](C)NC(=O)[C@H](C)NC1=O)[C@@H](C)CC)[C@@H](C)CC`, the IC50 was 0.24 nM in assay [1] and 1.2 nM in assay [2].
